Screens: PubChem, several laboratories
The list is not random: actives were taken first. Their share in the collection is about 2.1%.
EBI2 antag: EBI2 receptor antagonists, beta-arrestin recruitment, primary screen, cell-based, luminescence, 7a,25-OHC stimulation, uHTS; G-protein coupled receptor 183 (Homo sapiens), P32249; 7a,25-OHC stimulated; inhibition, % at 5 µM; actives 0.81% (n = 360,000); in the data active = inhibition above about 38%;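 note: enzyme fragment complementation signal reports receptor beta-arrestin coupling in cells; 0% = agonist plus DMSO wells and 100% = wells without agonist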
APJ antagonist: antagonists of human apelin receptor APJ, primary screen, CHO-K1 cells, beta-arrestin complementation, luminescence; inhibition, % at 20 µM; actives 0.32% (n = 330,000);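 active = inhibition above about 40% at 20 µM, limit read from the data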;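 note: cells challenged with 10 nM apelin-13 agonist together with compound; plate controls were apelin-13 plus DMSO wells for no effect and DMSO wells lacking apelin-13 for full effect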
APJ agonist: agonists of human apelin receptor APJ, primary screen, CHO-K1 cells, PathHunter beta-arrestin, luminescence; 0% DMSO wells, 100% apelin; actives 0.11% (n = 330,000); activation, % at 20 µM; P35414;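 active = activation more than six SD over the plate average, tested at 20 µM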;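 note: 0% = DMSO alone and 100% = apelin-13 at 10 nM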
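Incubation: overnight seeding, 90 min compound at 25 °C, 1 h detection; test system: PathHunter CHO-K1 APJ (AGTRL-1) beta-arrestin reporter cells; amount: 1000 cells/well; doses: one dose, 20 µM compound, 1% DMSO; measured by: beta-gal luminescence; measure: agonist-driven arrestin binding to APJ; benchmarks: negative DMSO alone, positive Apelin-13 at 10 nM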
CXCR6 block: CXCR6 receptor inhibitors, primary screen, cell-based, beta-arrestin, luminescence, CHO-K1 PathHunter, 1536-well | C-X-C chemokine receptor type 6 (Homo sapiens), O00574 | AID 602244, 2012 | inhibition, % at 20 µM | actives 0.36% (n = 360,000); in the data active = inhibition above about 34%, passing the limit was not always enough;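 note: antagonist mode with CXCL16 agonist at 10 nM final; 0% = 10 nM CXCL16 with DMSO and 100% = unstimulated wells without agonist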
HTR2A ag: mouse Htr2a agonists via beta-arrestin recruitment, primary screen, cell-based, luminescence | activation, % at 7.6 µM | actives 0.66% (n = 360,000) | CHO-K1 mHTR2A beta-arrestin complementation; percent of 30 µM serotonin response;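 active = activation above a run cutoff, the mean activation of all tested compounds plus 3 SD, cut at about 14% in these data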;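 note: 0% = plate median of compound wells and 100% = 30 µM serotonin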
CCR6 antagonist: CCR6 receptor antagonists, primary screen, cell-based, CHO-K1, luminescence, beta-arrestin, uHTS; actives 0.49% (n = 340,000); inhibition, % at 20 µM; C-C chemokine receptor type 6 (Homo sapiens), P51684; CHO-K1 CCR6 PathHunter beta-arrestin, CCL20-stimulated;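 active = compounds whose inhibition of the agonist-driven luminescence signal at 20 µM reaches about 50%, limit read from the data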;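 note: cells stimulated with CCL20 at 14 nM final; plate controls were DMSO with CCL20 for no effect and DMSO without agonist for full effect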
Target sequence (P51684 whole entry, looked up): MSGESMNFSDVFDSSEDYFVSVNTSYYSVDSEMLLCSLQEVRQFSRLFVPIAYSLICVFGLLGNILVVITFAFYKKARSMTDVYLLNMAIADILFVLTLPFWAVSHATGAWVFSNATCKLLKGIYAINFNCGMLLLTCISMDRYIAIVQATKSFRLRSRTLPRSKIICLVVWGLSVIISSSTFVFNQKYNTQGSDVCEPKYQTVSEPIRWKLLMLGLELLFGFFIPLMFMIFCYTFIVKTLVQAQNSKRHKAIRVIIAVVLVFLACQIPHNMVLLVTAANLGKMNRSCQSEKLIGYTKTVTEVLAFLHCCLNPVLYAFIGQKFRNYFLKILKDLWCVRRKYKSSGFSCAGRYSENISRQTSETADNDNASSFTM
EBI2 conf: EBI2 antagonist hit retest, beta-arrestin, confirmation, cell-based, single concentration, luminescence, 7a,25-OHC stimulation; inhibition, % at 5 µM; actives 29% (n = 2,400); shares compounds with EBI2 antag; 7a,25-OHC antagonism;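 active = inhibition of at least 50%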
EBI2 ag: EBI2 agonist activity of antagonist hits, confirmation, counter-screen for EBI2 antagonist project, cell-based, single concentration, agonist mode, luminescence | shares compounds with EBI2 antag | AID 652000, 2013 | 2,400 tested, under 10 active | EBI2-expressing cells, 60 min; 0% vehicle, 100% 7α,25-dihydroxycholesterol control | activation, % at 5 µM;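 active = activation of at least 50%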
bGal counter: E. coli beta-galactosidase enzyme inhibition, confirmation, counter-screen for EBI2 antagonist project, biochemical, luminescence, single concentration; shares compounds with EBI2 antag; purified beta-galactosidase, luminescent Galacton Star, 15 min; inhibition, % at 5 µM; actives 1% (n = 2,400); AID 652176, 2013;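 active = replicate-average signal at least 3 plate SD below neutral wells, shown as high inhibition, flagging enzyme-inhibiting false positives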;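 note: 0% = DMSO wells with enzyme and 100% = wells lacking enzyme; higher means stronger loss of beta-gal luminescence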
An asterisk follows results filed as active; x = no result shown.

SMILES | EBI2 antag | APJ antagonist | APJ agonist | CXCR6 block | HTR2A ag | CCR6 antagonist | EBI2 conf | EBI2 ag | bGal counter
COc1ccc(NC(=O)CN2CCN(C3c4ccccc4-c4ccccc43)CC2)cc1 | 47* | 21 | 0 | -4 | -1 | 6 | 43 | 0 | -16
C=CCOc1ccc(/C=C/C(=O)N2CCCN(S(=O)(=O)c3c(C)noc3C)CC2)cc1 | 63* | 2 | 2 | -6 | 1 | -5 | 48 | -1 | -5
O=C(c1ccccc1)c1sc(Nc2ccc3c(c2)OCO3)nc1-c1ccccc1 | 50* | x | x | 13 | -2 | x | 47 | 0 | 9
Oc1cccc(-c2nc3c4c(ncn3n2)-c2ccccc2CC42CCCC2)c1 | 47* | -19 | 0 | -8 | 1 | -8 | 31 | 2 | 9
COc1ccc(CNC(=O)N2CCN(S(=O)(=O)c3ccccc3F)CC2)cc1 | 13 | 20 | -1 | 1 | -1 | 2 | x | x | x
Cc1cccc2c(C(=O)N3CCN(c4ccccc4)CC3)cc(-c3ccncc3)nc12 | 47* | 2 | -2 | 0 | -5 | 4 | 28 | 0 | -2
COCCNc1nc(NCCOc2ccccc2)c2sc(-c3ccccc3)cc2n1 | 47* | x | x | 9 | -5 | x | 45 | 0 | 6
NC(=O)c1ccsc1NC(=O)COC(=O)Cc1ccc(F)cc1 | -7 | x | x | -4 | 2 | x | x | x | x
CCOC(=O)C1CCN(C(=O)CSc2ccc(Cl)cc2)CC1 | 77* | 11 | -3 | 7 | -2 | -13 | 47 | 3 | 7
Cc1cccc(-c2noc(-c3ccc(Cl)cc3[N+](=O)[O-])n2)c1 | 6 | -54 | 2 | -4 | 3 | -1 | x | x | x
Cn1cnc([N+](=O)[O-])c1Oc1cccc2ccccc12 | -49 | -21 | 2 | -3 | -1 | 12 | x | x | x
COc1ccc(CC(=O)N2CC(C)CC(C)C2)cc1OC (stereo not given) | -2 | 13 | -2 | 7 | 4 | 6 | x | x | x
